Values belong to the compound of their own block, whether it stands above or below them.
Legend:
[1] = biological target: T1, Prostaglandin E2 receptor EP1 subtype (Homo sapiens, UniProt P34995); test: Displacement of [3H]PGE2 from human EP1 receptor expressed in CHO cells; type: cell-based
T1 sequence (P34995 whole entry): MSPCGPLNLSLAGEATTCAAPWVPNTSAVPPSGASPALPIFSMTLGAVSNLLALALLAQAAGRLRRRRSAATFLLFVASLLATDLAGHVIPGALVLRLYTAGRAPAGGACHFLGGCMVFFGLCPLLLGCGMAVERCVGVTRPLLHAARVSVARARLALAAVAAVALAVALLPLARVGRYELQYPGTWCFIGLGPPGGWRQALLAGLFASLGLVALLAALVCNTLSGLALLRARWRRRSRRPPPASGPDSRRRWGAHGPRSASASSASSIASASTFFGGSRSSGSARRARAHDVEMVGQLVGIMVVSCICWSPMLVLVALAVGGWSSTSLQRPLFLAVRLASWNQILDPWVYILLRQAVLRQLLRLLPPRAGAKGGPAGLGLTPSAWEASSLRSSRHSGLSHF
Summary of the method: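 Radioligand binding with [3H]-PGE2 in CHO cells overexpressing human EP1 receptor. Values are the mean of at least three experiments with standard deviations.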

[2] = Selectivity for human recombinant EP1 receptor over DP1
[3] = biological target: Cytochrome P450 2D6 (Homo sapiens, UniProt P10635); test: Inhibition of human CYP2D6; type: ADME
Sequence of Cytochrome P450 2D6 (P10635 whole entry): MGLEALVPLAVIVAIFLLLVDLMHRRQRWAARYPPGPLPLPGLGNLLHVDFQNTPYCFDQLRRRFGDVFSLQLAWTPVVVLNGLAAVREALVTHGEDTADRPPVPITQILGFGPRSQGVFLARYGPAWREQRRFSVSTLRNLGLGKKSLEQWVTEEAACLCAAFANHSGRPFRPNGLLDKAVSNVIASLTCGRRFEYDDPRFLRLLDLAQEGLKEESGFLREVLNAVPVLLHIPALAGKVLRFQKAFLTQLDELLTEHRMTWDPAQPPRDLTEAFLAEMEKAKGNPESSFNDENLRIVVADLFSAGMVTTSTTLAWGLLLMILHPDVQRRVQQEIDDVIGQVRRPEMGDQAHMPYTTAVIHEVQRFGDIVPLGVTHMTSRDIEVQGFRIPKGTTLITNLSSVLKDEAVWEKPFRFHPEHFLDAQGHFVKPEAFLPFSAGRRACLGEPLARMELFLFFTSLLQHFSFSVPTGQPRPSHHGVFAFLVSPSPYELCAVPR
Summary of the method: (§1)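 Inhibition of metabolism of fluorometric substrates (Cypex protocol); IC50 values are the mean of three experiments ± standard deviation.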

[4] = biological target: T2, Cytochrome P450 1A2 (Homo sapiens, UniProt P05177); test: Inhibition of human CYP1A2; type: ADME; summary of the method: as §1
T2 sequence (P05177 whole entry): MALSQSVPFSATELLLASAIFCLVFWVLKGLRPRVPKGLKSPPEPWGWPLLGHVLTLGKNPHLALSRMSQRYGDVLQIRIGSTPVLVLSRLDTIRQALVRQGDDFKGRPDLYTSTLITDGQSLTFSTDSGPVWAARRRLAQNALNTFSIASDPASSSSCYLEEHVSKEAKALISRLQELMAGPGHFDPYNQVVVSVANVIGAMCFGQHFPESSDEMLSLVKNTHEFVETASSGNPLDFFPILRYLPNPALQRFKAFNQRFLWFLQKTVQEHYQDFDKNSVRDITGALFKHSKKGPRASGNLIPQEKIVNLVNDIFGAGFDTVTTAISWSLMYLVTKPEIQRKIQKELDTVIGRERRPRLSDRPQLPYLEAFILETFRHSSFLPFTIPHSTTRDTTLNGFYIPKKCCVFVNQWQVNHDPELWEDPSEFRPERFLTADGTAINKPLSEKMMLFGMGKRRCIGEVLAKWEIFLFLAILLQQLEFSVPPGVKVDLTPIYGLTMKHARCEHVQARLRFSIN

[5] = biological target: Cytochrome P450 2C19 (Homo sapiens, UniProt P33261); test: Inhibition of human CYP2C19; type: ADME; summary of the method: as §1
Sequence of Cytochrome P450 2C19 (P33261 whole entry): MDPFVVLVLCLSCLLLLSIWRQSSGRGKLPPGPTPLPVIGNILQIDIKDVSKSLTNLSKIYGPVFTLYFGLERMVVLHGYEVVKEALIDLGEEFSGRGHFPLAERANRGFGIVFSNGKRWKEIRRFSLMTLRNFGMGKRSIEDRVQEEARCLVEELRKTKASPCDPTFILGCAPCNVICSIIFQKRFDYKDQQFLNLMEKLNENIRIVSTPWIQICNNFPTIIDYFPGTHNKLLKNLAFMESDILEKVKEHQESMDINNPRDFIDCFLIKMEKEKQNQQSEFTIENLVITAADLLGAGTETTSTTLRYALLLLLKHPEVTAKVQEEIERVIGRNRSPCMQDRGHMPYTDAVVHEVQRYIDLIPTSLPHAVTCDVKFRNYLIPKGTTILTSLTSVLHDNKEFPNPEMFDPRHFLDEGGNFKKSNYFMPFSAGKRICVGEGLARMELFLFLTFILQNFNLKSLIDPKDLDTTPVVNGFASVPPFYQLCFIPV

[6] = Metabolic stability in rat liver microsomes assessed as compound turnover after 30 mins; type: ADME, Microsome; conditions: read-out: Stability
[7] = Lipophilicity, log D at pH 7.4; type: physicochemical; conditions: buffer
[8] = Metabolic stability in human liver microsomes assessed as compound turnover after 30 mins; type: ADME, Microsome; conditions: read-out: Stability
[9] = biological target: T1, Prostaglandin E2 receptor EP1 subtype; test: Antagonist activity at human recombinant EP1 receptor expressed in CHO cells assessed as inhibition of PGE2-mediated intracellular calcium mobilization by FLIPR method; type: functional, cell-based
Summary of the method: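 CHO cells recombinantly overexpressing human EP1 receptor; antagonism measured as block of PGE2-mediated intracellular Ca2+ mobilization. Values are the mean of at least three experiments with standard deviations.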

[10] = biological target: Cytochrome P450 2C9 (Homo sapiens, UniProt P11712); test: Inhibition of human CYP2C9; type: ADME; summary of the method: as §1
Sequence of Cytochrome P450 2C9 (P11712 whole entry): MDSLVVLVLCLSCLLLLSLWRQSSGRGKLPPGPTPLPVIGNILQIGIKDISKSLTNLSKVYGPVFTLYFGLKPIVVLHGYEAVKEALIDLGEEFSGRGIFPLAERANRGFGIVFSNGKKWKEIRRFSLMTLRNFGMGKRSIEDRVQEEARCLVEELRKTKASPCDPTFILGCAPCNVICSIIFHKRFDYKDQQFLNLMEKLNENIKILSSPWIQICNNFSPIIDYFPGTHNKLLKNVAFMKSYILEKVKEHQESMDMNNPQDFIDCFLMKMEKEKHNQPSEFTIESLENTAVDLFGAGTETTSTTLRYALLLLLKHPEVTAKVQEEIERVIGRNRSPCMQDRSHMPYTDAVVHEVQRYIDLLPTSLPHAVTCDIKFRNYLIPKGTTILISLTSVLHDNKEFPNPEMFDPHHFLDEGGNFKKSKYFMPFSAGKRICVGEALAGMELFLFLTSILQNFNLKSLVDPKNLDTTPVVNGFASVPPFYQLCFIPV

[11] = Drug level in blood of complete Freund's adjuvant-induced rat inflammatory pain model at 3 mg/kg, po administered after 23 hrs of adjuvant challenge measured after 1 hr; type: ADME, organism-based; parameters: dose 3 mg/kg, route oral; conditions: read-out: Drug uptake
Summary of the method: (§2)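 CFA rat study: oral doses of 1, 3 or 10 mg/kg given 23 h after intraplantar adjuvant, samples 1 h post-dose. Blood values are the mean from seven animals. Brain values are the mean from three animals.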

[12] = Drug level in blood of complete Freund's adjuvant-induced rat inflammatory pain model at 1 mg/kg, po administered after 23 hrs of adjuvant challenge measured after 1 hr; type: ADME, organism-based; parameters: dose 1 mg/kg, route oral; conditions: read-out: Drug uptake; summary of the method: as §2
[13] = Ratio of drug level in brain to blood in complete Freund's adjuvant-induced rat inflammatory pain model at 1 mg/kg, po administered after 23 hrs of adjuvant challenge measured after 1 hr; type: ADME, organism-based; parameters: dose 1 mg/kg, route oral; conditions: brain and blood
Summary of the method: (§3)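 Rat CFA inflammatory pain model: oral dosing at 1, 3 or 10 mg/kg 23 h after intraplantar adjuvant; blood and brain sampled 1 h post-dose from the same animal; Br:Bl ratio is the mean from three animals.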

[14] = biological target: T3, Cytochrome P450 3A4 (Homo sapiens, UniProt P08684); test: Inhibition of human CYP3A4 using PPR substrate; type: ADME
T3 sequence (P08684 whole entry): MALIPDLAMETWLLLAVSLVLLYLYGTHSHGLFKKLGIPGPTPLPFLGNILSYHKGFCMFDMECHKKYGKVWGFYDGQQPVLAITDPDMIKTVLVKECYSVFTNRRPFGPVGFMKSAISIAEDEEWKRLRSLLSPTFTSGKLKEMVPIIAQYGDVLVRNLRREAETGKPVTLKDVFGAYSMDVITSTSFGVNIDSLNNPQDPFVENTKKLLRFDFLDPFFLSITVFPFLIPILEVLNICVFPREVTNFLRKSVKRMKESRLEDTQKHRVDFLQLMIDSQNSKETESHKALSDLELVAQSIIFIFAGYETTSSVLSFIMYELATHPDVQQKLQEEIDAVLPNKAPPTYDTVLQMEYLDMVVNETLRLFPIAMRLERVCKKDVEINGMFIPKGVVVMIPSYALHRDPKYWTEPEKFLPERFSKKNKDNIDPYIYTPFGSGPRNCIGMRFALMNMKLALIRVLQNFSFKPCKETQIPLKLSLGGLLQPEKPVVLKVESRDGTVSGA

[15] = system: Rattus norvegicus; test: […] activity against complete Freund's adjuvant induced inflammatory pain in po dosed rat assessed as reversal of hypersensitivity post-adjuvant challenge after 1 hr; type: functional
Summary of the method: (§4)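 Rats given adjuvant by intraplantar injection; oral dosing at 1, 3 and 10 mg/kg 23 h later. Hypersensitivity assessed by weight-bearing 1 h post-dose. ED50 derived across doses.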

[16] = Ratio of drug level in brain to blood in complete Freund's adjuvant-induced rat inflammatory pain model at 3 mg/kg, po administered after 23 hrs of adjuvant challenge measured after 1 hr; type: ADME, organism-based; parameters: dose 3 mg/kg, route oral; conditions: brain and blood; summary of the method: as §3
[17] = Drug level in brain of complete Freund's adjuvant-induced rat inflammatory pain model at 3 mg/kg, po administered after 23 hrs of adjuvant challenge measured after 1 hr; type: ADME, organism-based; parameters: dose 3 mg/kg, route oral; conditions: read-out: Drug uptake; summary of the method: as §2
[18] = Drug level in brain of complete Freund's adjuvant-induced rat inflammatory pain model at 1 mg/kg, po administered after 23 hrs of adjuvant challenge measured after 1 hr; type: ADME, organism-based; parameters: dose 1 mg/kg, route oral; conditions: read-out: Drug uptake; summary of the method: as §2
[19] = biological target: T3, Cytochrome P450 3A4; test: Inhibition of human CYP3A4 using DEF substrate; type: ADME
[20] = (§5) Drug level in brain of complete Freund's adjuvant-induced rat inflammatory pain model at 10 mg/kg, po administered after 23 hrs of adjuvant challenge measured after 1 hr; type: ADME, organism-based; parameters: dose 10 mg/kg, route oral; conditions: brain, read-out: Drug uptake; summary of the method: as §2
[21] = Ratio of drug level in brain to blood in complete Freund's adjuvant-induced rat inflammatory pain model at 10 mg/kg, po administered after 23 hrs of adjuvant challenge measured after 1 hr; type: ADME, organism-based; parameters: dose 10 mg/kg, route oral; conditions: brain and blood; summary of the method: as §3
[22] = Drug level in blood of complete Freund's adjuvant-induced rat inflammatory pain model at 10 mg/kg, po administered after 23 hrs of adjuvant challenge measured after 1 hr; type: ADME, organism-based; parameters: dose 10 mg/kg, route oral; conditions: read-out: Drug uptake; summary of the method: as §2
[23] = system: Brain; test: as §5; type: ADME, organism-based; parameters: dose 10 mg/kg, route oral; conditions: in vivo, 1 h; summary of the method: as §2
[24] = system: Rattus norvegicus; test: […] activity against complete Freund's adjuvant-induced inflammatory pain in rat assessed as reversal of hypersensitivity at 10 mg/kg, po administered 23 hrs post-adjuvant challenge measured after 1 hr; type: functional; summary of the method: as §4

IC50 [1]: 39.8 nM
Structure (SMILES): O=C(O)c1cccc(Cc2cc(Cl)ccc2OCc2ccc(Cl)cc2)n1

fold change (FC) [2]: > 400
Structure (SMILES): O=C(O)c1cccc(C2=C(c3cc(Cl)ccc3OCc3ccc(F)cc3F)CCC2)n1

IC50 [1]: 31.6 nM
Structure (SMILES): O=C(O)c1cccc(Cc2cc(Cl)ccc2OCC2CCCC2)n1

IC50 [1]: 100 nM
Structure (SMILES): O=C(O)c1cccc(Cc2cc(Cl)ccc2OCc2ccc(F)cc2)n1

IC50 [1]: 79.4 nM
Structure (SMILES): O=C(O)c1cccc(Cc2cc(Cl)ccc2OCc2ccccc2F)n1

IC50 [1]: 39.8 nM
Structure (SMILES): O=C(O)c1cccc(Cc2cc(Cl)ccc2OCc2ccccc2Cl)n1

IC50 [1]: 100 nM
Structure (SMILES): O=C(O)c1cccc(Cc2cc(Cl)ccc2OCC2CCCCC2)n1

IC50 [1]: 200 nM
Structure (SMILES): O=C(O)c1cccc(Cc2cc(Cl)ccc2OCC2CC2)n1

IC50 [3]: > 50000 nM | IC50 [4]: 32000 nM | IC50 [5]: > 50000 nM | IC50 [1]: 10 nM | metabolised at 0.5 h [6]: < 15% | logD [7]: 2.6 | metabolised at 0.5 h [8]: < 15% | Ki [9]: 25.1 nM | IC50 [10]: 4800 nM
Structure (SMILES): O=C(O)c1cccc(Cc2cc(Cl)ccc2OCc2ccc(Cl)cc2Cl)n1

concentration at 1 h [11]: 836 nM | concentration at 1 h [12]: 346 nM | Kp at 1 h [13]: 0.31 | IC50 [14]: > 100000 nM | IC50 [3]: > 100000 nM | IC50 [4]: 61000 nM | Kp at 1 h [16]: 0.3 | concentration at 1 h [17]: 256 nM | IC50 [5]: 28000 nM | concentration at 1 h [18]: 93 nM | IC50 [19]: 35000 nM | IC50 [1]: 12.6 nM | concentration at 1 h [20]: 1120 nM | logD [7]: 2 | Kp at 1 h [21]: 0.31 | concentration at 1 h [22]: 3010 nM | Ki [9]: 100 nM | IC50 [10]: 15000 nM
Structure (SMILES): O=C([O-])c1cccc(Cc2cc(Cl)ccc2OCc2ccc(F)cc2Cl)n1.[Na+]
ED50 [15]: 5.6 mg/kg

IC50 [1]: 0.129 nM | Ratio [23]: < 0.05
Structure (SMILES): Cc1cc(C(=O)[O-])nn1Cc1cc(Br)ccc1OCc1ccc(Cl)cc1Cl.[Na+]
Activity [24]: 70%

IC50 [1]: 79.4 nM
Structure (SMILES): O=C(O)c1cccc(Cc2cc(Cl)ccc2OCc2c(F)cc(F)cc2F)n1

IC50 [1]: 25.1 nM
Structure (SMILES): O=C(O)c1cccc(Cc2cc(Cl)ccc2OCc2ccc(F)cc2F)n1

Reference: ChEMBL document CHEMBL1138602, “Discovery of sodium 6-[(5-chloro-2-{[(4-chloro-2-fluorophenyl)methyl]oxy}phenyl)methyl]-2-pyridinecarboxylate (GSK269984A) an EP(1) receptor antagonist for the treatment of inflammatory pain” (Bioorg Med Chem Lett, 2009)
